Laboratory results reported in ChEMBL document CHEMBL3286245, “Synthesis and antitumor activity of pyrido [2,3-d]pyrimidine and pyrido[2,3-d] [1,2,4]triazolo[4,3-a]pyrimidine derivatives that induce apoptosis through G1 cell-cycle arrest” (Eur J Med Chem, 2014).
The source made the active and inactive calls. The calls are words filed in the database; no cut-off is given here.

Legend:
PC-3 [1] = assay: Cytotoxicity against human PC3 cells after 48 hrs by sulforhodamine B assay; type: functional, cell-based; conditions: PC-3, 48 h
In short: (§1)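 Exponentially growing cells harvested with 0.25% trypsin-EDTA, seeded at 1000–2000 cells/well in supplemented DMEM, left 24 h, then exposed 48 h to a concentration series; 5-fluorouracil as reference. Fixed with 10% TCA 1 h at 4 °C, stained 10 min with 0.4% SRB in 1% acetic acid, dye solubilized in Tris-HCl, OD read at 564 nm. IC50 from Boltzmann sigmoidal nonlinear fit; means of at least three experiments.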

A549 [2] = assay: Cytotoxicity against human A549 cells after 48 hrs by sulforhodamine B assay; type: functional, cell-based; conditions: A549, 48 h; in short: as §1
PC-3 [3] = assay: Induction of apoptosis in human PC3 cells assessed as condensed and fragmented chromatin at IC50 after 48 hrs by acridine orange/ethidium bromide staining-based fluorescence microscopic analysis; type: functional, cell-based
[4] = biological target: T1, CDK6/cyclin D1 (Homo sapiens) (UniProt P24385+Q00534); assay: Inhibition of CDK6/cyclin D1 (unknown origin) at 10 uM after 20 to 30 mins by scintillation counting analysis relative to control; type: protein-complex assay
PC-3 [5] = assay: Cell cycle arrest in human PC3 cells assessed as increase in accumulation at pre-G phase at IC50 after 48 hrs by propidium iodide staining-based flow cytometric analysis; type: functional
PC-3 [6] = assay: Cell cycle arrest in human PC3 cells assessed as reduction in accumulation at S phase at IC50 after 24 hrs by propidium iodide staining-based flow cytometric analysis; type: functional
[7] = biological target: Cyclin-dependent kinase 4/cyclin D1 (Homo sapiens) (UniProt P11802+P24385); assay: Inhibition of CDK4/cyclin D1 (unknown origin) at 10 uM after 20 to 30 mins by scintillation counting analysis relative to control; type: protein-complex assay
PC-3 [8] = assay: Cell cycle arrest in human PC3 cells assessed as accumulation at G0/G1 phase at IC50 after 24 hrs by propidium iodide staining-based flow cytometric analysis; type: functional
A549 [9] = assay: Ratio of 5-fluorouracil IC50 to compound IC50 for human A549 cells; type: functional
PC-3 [10] = assay: Induction of apoptosis in human PC3 cells assessed as condensed and fragmented chromatin at IC50 after 24 hrs by acridine orange/ethidium bromide staining-based fluorescence microscopic analysis; type: functional, cell-based
PC-3 [11] = assay: Induction of apoptosis in human PC3 cells assessed as increase in caspase-3 level at IC50 uM after 48 hrs by sandwich enzyme immunoassay relative to control; type: functional
HepG2 = assay: Cytotoxicity against human HepG2 cells after 48 hrs by sulforhodamine B assay; type: functional, cell-based; conditions: HepG2, 48 h; in short: as §1
MCF7 = assay: Cytotoxicity against human MCF7 cells after 48 hrs by sulforhodamine B assay; type: functional, cell-based; conditions: MCF7, 48 h; in short: as §1
PC-3 [12] = assay: Upregulation of p21 protein level in human PC3 cells at IC50 after 48 hrs by immunocytochemical analysis; type: functional, cell-based
PC-3 [13] = assay: Cell cycle arrest in human PC3 cells assessed as reduction in accumulation at G2/M phase at IC50 after 24 hrs by propidium iodide staining-based flow cytometric analysis; type: functional
PC-3 [14] = assay: Induction of apoptosis in human PC3 cells assessed as wrinkled cells at IC50 after 24 hrs by acridine orange/ethidium bromide staining-based fluorescence microscopic analysis; type: functional, cell-based
PC-3 [15] = assay: Upregulation of p21 protein level in human PC3 cells at IC50 after 48 hrs by Western blotting analysis relative to control; type: functional
PC-3 [16] = assay: Induction of apoptosis in human PC3 cells assessed as increase in caspase-3 level at IC50 uM after 24 hrs by sandwich enzyme immunoassay relative to control; type: functional
[17] = biological target: T1, CDK6/cyclin D1 (Homo sapiens); assay: Inhibition of CDK6/cyclin D1 (unknown origin) at 1 uM after 20 to 30 mins by scintillation counting analysis relative to control; type: protein-complex assay

Structure (SMILES) | IC50 (PC-3 [1]) [µM] | IC50 (A549 [2]) [µM] | other results
CC(=O)c1nn(-c2ccc(C)cc2)c2nc3nc(-c4cccs4)cc(-c4ccccc4)c3c(=O)n12 | 16.9 | 19.3 | 
CC(=O)c1nn(-c2ccc(F)cc2)c2nc3nc(-c4cccs4)cc(-c4ccccc4)c3c(=O)n12 | 35.9 | 39.1 | 
O=c1c2c(-c3ccccc3)cc(-c3cccs3)nc2nc2[nH][nH]c(=S)n12 | 32.4 | 54.1 | 
O=c1[nH]c(N/N=C/c2ccc(Cl)cc2)nc2nc(-c3cccs3)cc(-c3ccccc3)c12 | 23.8 | 40.8 | 
O=c1[nH][nH]c2nc3nc(-c4cccs4)cc(-c4ccccc4)c3c(=O)n12 | 12.7 | 14.7 | 
CC(=O)c1nn(-c2ccc(S(N)(=O)=O)cc2)c2nc3nc(-c4cccs4)cc(-c4ccccc4)c3c(=O)n12 | 0.36 | 0.41 | Activity (PC-3 [3]): Active; inhibition [4]: 1%; Activity (PC-3 [5]): Active; Activity (PC-3 [6]): Active; inhibition [7]: 5%; Activity (PC-3 [8]): Active; Ratio IC50 (A549 [9]): 10; Activity (PC-3 [10]): Active; fold change (FC) (PC-3 [11]): 2; IC50 (HepG2): 56.6 µM; IC50 (MCF7): 38 µM; Activity (PC-3 [12]): Active; Activity (PC-3 [13]): Active; Activity (PC-3 [14]): Active; fold change (FC) (PC-3 [15]): 1.7; fold change (FC) (PC-3 [16]): 1.5; inhibition [17]: 2%
CCOC(=O)c1nn(-c2ccccc2)c2nc3nc(-c4cccs4)cc(-c4ccccc4)c3c(=O)n12 | 33.6 | 26.6 | 
CCOC(=O)c1nn(-c2ccc(S(N)(=O)=O)cc2)c2nc3nc(-c4cccs4)cc(-c4ccccc4)c3c(=O)n12 | 7.15 | 16.4 | 
Nc1n[nH]c2nc3nc(-c4cccs4)cc(-c4ccccc4)c3c(=O)n12 | 12.3 | 43.7 | 
O=c1[nH]c(N/N=C/c2ccccc2)nc2nc(-c3cccs3)cc(-c3ccccc3)c12 | 26.8 | 32.1 | 
CCOC(=O)c1nn(-c2ccc(C)cc2)c2nc3nc(-c4cccs4)cc(-c4ccccc4)c3c(=O)n12 | 33.3 | 37.8 | 
CCOC(=O)c1nn(-c2ccc(Cl)cc2)c2nc3nc(-c4cccs4)cc(-c4ccccc4)c3c(=O)n12 | 37.4 | 72.6 | 
COc1ccc(-n2nc(C(C)=O)n3c(=O)c4c(-c5ccccc5)cc(-c5cccs5)nc4nc23)cc1 | 19.5 | 24.6 | 
CC(=O)c1nn(-c2ccccc2)c2nc3nc(-c4cccs4)cc(-c4ccccc4)c3c(=O)n12 | 32.3 | 58.3 | 
Cc1ccc(/C=N/Nc2nc3nc(-c4cccs4)cc(-c4ccccc4)c3c(=O)[nH]2)cc1 | 0.63 | 56.6 | 
Cc1n[nH]c2nc3nc(-c4cccs4)cc(-c4ccccc4)c3c(=O)n12 | 83.9 | 55.5 | 
O=c1[nH]cc(F)c(=O)[nH]1 [FLUOROURACIL] | 12 | 4.21 | 
COc1ccc(/C=N/Nc2nc3nc(-c4cccs4)cc(-c4ccccc4)c3c(=O)[nH]2)cc1 | 18.2 | 18.7 | 
CC(=O)c1nn(-c2ccc(Cl)cc2)c2nc3nc(-c4cccs4)cc(-c4ccccc4)c3c(=O)n12 | 22.9 | 30.6 | 
O=c1c2c(-c3ccccc3)cc(-c3cccs3)nc2nc2[nH]ncn12 | 11.7 | 21.7 | 
O=c1[nH]c(N/N=C/c2ccc(F)cc2)nc2nc(-c3cccs3)cc(-c3ccccc3)c12 | 1.54 | 3.36 | 
